Test results from ChEMBL document CHEMBL4513216, “Probing the Open Global Health Chemical Diversity Library for Multistage-Active Starting Points for Next-Generation Antimalarials” (ACS Infect Dis, 2020).

assay: Toxicity liver stage against HepG2, at 10uM; type: cell-based; set-up: test concentration 10 uM, cell line HepG2-A16-CD81EGFP; details: human, HepG2-A16-CD81EGFP cells; read-out: INHIBITION
In short: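 Uninfected HepG2-A16-CD81EGFP cells, 3 × 10^3 per well, 1536-well, plated on prespotted compound at 10 μM final, parasite-free screening media added to match infected plates; puromycin 10 μM positive, DMSO 0.5% negative; run in parallel with 48 h PbLuc assay at 37 °C, 5% CO2; viability by CellTiter-Glo luminescence, normalized to controls.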

| SMILES | cytotoxicity at 10 µM |
| --- | --- |
| Cc1cc(NCc2ccc(N3CCNC(=O)C3)cc2)nc(C)n1 | -4.99% |
| CS(=O)(=O)N1CCO[C@@H]2CN(Cc3ccc(F)cc3)C[C@@H]2C1 | 4.74% |
| O=C(CCO)N1CC2(CCN(c3ccccc3)C2)C1 | 8.76% |
| CN(C)C[C@H]1OC[C@@H]2CCN(C(=O)NCc3cccc(F)c3)C[C@@H]21 | 6.98% |
| CS(=O)(=O)N1CCCCC12CCN(C(=O)c1ccccc1)C2 (stereo unspecified) | -148% |
| NC(=O)N1Cc2nccn2CC(Cn2ncccc2=O)C1 (stereo unspecified) | 3.19% |
| Cc1noc([C@@]23CCO[C@@H]2CCN(C(=O)c2cc(C)on2)C3)n1 | 10.9% |
| COCc1ncn2c1CN(S(=O)(=O)c1cccc(OC)c1)CC2 | 3.47% |
| CN(C)S(=O)(=O)N1CCC2(COCc3cnc(NCC4CC4)nc32)C1 (stereo unspecified) | 7.66% |
| COCCO[C@H]1CCN(C(=O)NC2CC2)[C@H]1Cc1cnn(C)c1 | 8.36% |
| O=C(Cc1ccsc1)N1C[C@@H]2C[C@@H](c3nnc(C4CC4)o3)O[C@@H]2C1 | -142% |
| CCn1nc(C)c2nc(C)nc(NCCc3ccc(C)cc3)c21 | 50.9% |
| N#Cc1cn[nH]c1NCc1cc(Cl)cc(Cl)c1O | 19.1% |
| Nc1nnc(Cn2nnc(-c3ccccc3F)n2)s1 | 3.09% |
| Cc1ccc(Nc2nccc(C3CN(C(C)C)C3)n2)nc1 | -26.2% |
| CC(C)(C)NC(=O)Cn1c(=O)n(Cc2ccco2)c2ncccc21 | -6% |
| CN1CCC(Cc2cc(Nc3ncccn3)ncn2)CC1 | 1.05% |
| Cc1ccnc(NC(=O)C2CCCO2)c1 (stereo unspecified) | -11.3% |
| COC(=O)CC1CCCCN1CC(=O)Nc1ccc(F)cc1Cl (stereo unspecified) | 14% |
| CCc1ccc(C(=O)NC2CCN(c3ccn(C)n3)C2)o1 (stereo unspecified) | -0.577% |
| CCOC1CCN(C(=O)NCc2ccc(CN3CCOCC3)cc2)CC1 | 7.31% |

| SMILES | cytotoxicity at 10 µM |
| --- | --- |
| Cc1noc(C)c1CN(C)Cc1csc(-c2ccccc2F)n1 | 37.2% |
| COCc1cc(N(C)Cc2cnccn2)nc(C(C)(C)C)n1 | 8.24% |
| COc1cc(OC)cc(N2CCC(NC(=O)c3cccn3C)CC2)c1 | -2.1% |
| CC(NC(=O)c1cccs1)(C(N)=O)c1cccc(C(F)(F)F)c1 (stereo unspecified) | -3.42% |
| CN(Cc1ccco1)C(=O)CN1CCCC1c1cccs1 (stereo unspecified) | -3.62% |
| COc1cccc(CN2CCCC2c2ccc[nH]2)c1 (stereo unspecified) | -1.38% |
| NC(=O)COc1cccc(CN2CCCC2c2ccc[nH]2)c1 (stereo unspecified) | 8.58% |
| Cc1ccc(C2CCCN2CC(=O)N(CCC#N)c2ccccc2)cc1 (stereo unspecified) | -6.89% |
| CCNC(=O)NC(=O)CN1CCC(c2c[nH]c3ccc(OC)cc23)CC1 | -12.9% |
| Cc1nc(C)c(C(=O)NCC(c2ccccc2Cl)N2CCOCC2)s1 (stereo unspecified) | 1.4% |
| CCS(=O)(=O)NCC(=O)N1CC2(CCCC2)c2c(F)cccc21 | 1.56% |
| CCN(CC(=O)NC)C(=O)Cc1csc(C(C)C)n1 | -3.61% |
| CCn1nc(C)c(S(=O)(=O)Nc2cccc(C(=O)O)c2C)c1C | -0.731% |
| CC(NCc1ccccc1O)c1ccc(-n2ccnc2)cc1 (stereo unspecified) | -46.9% |
| CC(=O)c1ccc(NC(=O)NCc2cccc(N(C)C)n2)cc1C | 6.45% |
| CC(C)c1cc(C(=O)NCC2(C(N)=O)CCOCC2)nn1C(C)(C)C | 10.3% |
| CCC(C)CS(=O)(=O)NC(=O)C1CCC1 (stereo unspecified) | -7.88% |
| O=C(COC1CCCC1)NC(C(=O)Nc1cc[nH]n1)c1ccccc1 (stereo unspecified) | -10.7% |
| Cn1c(CCN2CCN(c3ccc(O)cc3)CC2)nc2ccccc21 | -37.5% |
| CCOc1ccccc1CNC(=O)NCC(c1cnn(C)c1)N(C)C (stereo unspecified) | 4.15% |
| Cc1cc(NCCCNS(C)(=O)=O)nc2ccccc12 | -4.69% |

| SMILES | cytotoxicity at 10 µM |
| --- | --- |
| COc1ccc(Oc2cc(CN)ccn2)cc1 | 3.98% |
| CCc1nnc(CN2CCC(C3CCCCCN3C(=O)C3CC3)CC2)o1 (stereo unspecified) | -49.7% |
| CCC(O)CN(C)Cc1nnc2ccccn12 (stereo unspecified) | -26.7% |
| CCS(=O)(=O)N(C)C1CCN(C(=O)c2cccc(Cl)c2)CC1 | -13.7% |
| c1cnn(CC2CN(c3ncnc4ccsc34)CCO2)c1 (stereo unspecified) | 38.7% |
| Cn1ccnc1CN1CCC2(CC1)COCCN(c1ncccn1)C2 | 11.3% |
| CCO[C@H]1CC[C@H]2[C@@H]1OCCN2C(=O)COc1ccccc1 | -88.5% |
| CN(C)C(=O)N1CCn2c(Cn3cccn3)cnc2C1 | -76.7% |
| O=C(c1cscn1)N1C[C@H]2CN(Cc3nccs3)C[C@H]2C1 | -65.4% |
| Cc1ccc(C(=O)N2C[C@H]3CCC[C@@]3(COCC3CCOCC3)C2)o1 | -66.3% |
| CC[C@H](C)[C@H](N)C(=O)N1CC(=O)c2sc(NCc3ccccc3)nc2C1 | -9.58% |
| Cc1ccc(C(=O)N2CC[C@@]3(O)CCN(C(=O)N(C)C)C[C@H]3C2)cc1Cl | -45.5% |
| N#Cc1ccccc1CN1CCC2(CC1)CC(c1ccccc1)C(=O)N2 (stereo unspecified) | -44.8% |
| CSC(C)CCN(Cc1ccccn1)Cc1sccc1C (stereo unspecified) | -2.49% |
| NC1(C(=O)NCC2CCCN(Cc3cccc4nonc34)C2)CCC1 (stereo unspecified) | -43.8% |
| CCc1cc(N2CCC(NCCSc3nnnn3C)CC2)nc(C)n1 | -15.2% |
| Oc1cc(CNCCCN2CCCC2)nc2ccc(F)cc12 | -56% |
| O=C(NCCn1ccnc1-c1cc2n(n1)CCNC2)c1ccncc1 | -2.66% |
| Oc1cc(CN2CCC(O)(Cn3ccnc3)CC2)nc2ccc(F)cc12 | -44.5% |
| CCNc1ncc(C(=O)NCc2csc(-c3ncccn3)n2)cn1 | 6.59% |
| Cc1nnc(-c2cccc(N3CCC(NC(C)CC(C)C)CC3)c2)s1 (stereo unspecified) | 0.363% |

| SMILES | cytotoxicity at 10 µM |
| --- | --- |
| CC(C)N1CCCn2nc(C(=O)NCc3ccccc3F)cc2C1 | -4.87% |
| O=C(c1ccon1)N1CCCCC1c1nc2cc(F)ccc2[nH]1 (stereo unspecified) | 2.58% |
| CCc1cccc(OC2CN(C(=O)[C@@H](N)[C@@H](C)O)C2)c1 | -3.92% |
| CN(Cc1ccccc1)c1ncccc1CNC1CN2CCC1CC2 (stereo unspecified) | 1.63% |
| CN1CCCC2(CCN(Cc3cncn3C3CCCCC3)C2)C1=O (stereo unspecified) | -5.96% |
| CC(=O)N1CCc2c(nc(N(C)C)nc2NCc2cccs2)C1 | -50.6% |
| Cc1ccoc1C(=O)N1CCCC(c2cc(C(F)(F)F)[nH]n2)C1 (stereo unspecified) | 2.4% |
| CN(Cc1cccs1)C(=O)CN1CCOC(Cn2cncn2)C1 (stereo unspecified) | -23.7% |
| O=C(NCCc1ccn(-c2ccccc2)n1)N1CCSCC1 | -2.71% |
| Cc1nccn1CCCn1cncc1-c1ccc2c(c1)CC(C)N2C (stereo unspecified) | 0.94% |
| O=S(=O)(c1ccccc1)N1CCC2(CCCN2Cc2cccc(Cl)c2)C1 (stereo unspecified) | -130% |
| O=C(C1CCC2(CCN(Cc3cccnc3)CC2)CO1)N1CCCC1 (stereo unspecified) | -108% |
| c1ccc(C[C@H]2CN(Cc3nccs3)CC[C@@H]2OCC2CC2)cc1 | -62.3% |
| CO[C@@H]1CCN(Cc2nccs2)C[C@@H]1Cc1ccccc1 | -69.5% |
| O=C([C@H]1CN(Cc2ccccc2F)C[C@H]2OCC[C@@H]12)N1CCCO1 | 13% |
| c1cnc(N2CCO[C@H]3CN(CC4CCC4)C[C@H]32)cn1 | -102% |
| c1cncc(N2CCO[C@H]3CN(CC4CCOC4)C[C@H]32)c1 (stereo partly specified) | -95.7% |
| Cc1cc(CN2C[C@@H]3CC[C@H]2CN(Cc2[nH]cnc2C)C3)on1 | -2.34% |
